In brackets after ≈: the same amount, converted by molar mass. Activity calls are given as the source filed them.
Test system: Yersinia pseudotuberculosis YPIII
Assay: Inhibition of T3S in Yersinia pseudotuberculosis YPIII expressing yopE-luxAB at 12.5 uM after 3 hrs by luciferase reporter gene assay
Settings: not given
Summary of the method: (§1)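 Strain YPIII pIB102 (yopE-luxAB) grown overnight at room temperature in BHI with 5 mM EGTA and 20 mM MgCl2 (calcium depletion), adjusted to OD600 0.088–0.095. Compound added from DMSO at 1.56–200 µM final (eight concentrations). Shaken 1 h at room temperature, then 2 h at 37 °C. Decanal added and light emission read immediately. Triplicates, repeated at least three times.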

Structure (SMILES)	inhibition [%]
O=C(N/N=C/c1cc(Br)ccc1O)c1ccccc1Cl	13
O=C(N/N=C/c1cccc(F)c1O)c1ccc([N+](=O)[O-])cc1	4
COc1ccc(/C=N/NC(=O)CCc2ccc(O)cc2)c(O)c1	16
COc1ccc(Br)c(C(=O)N/N=C/c2cc([N+](=O)[O-])cc([N+](=O)[O-])c2O)c1	12

Test system: Escherichia coli
Assay: Antibacterial activity against Escherichia coli DH5[alpha] at 50 uM after 23 hrs by broth dilution assay
Type: functional, organism-based
Settings: not given
Summary of the method: (§2)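 Overnight LB culture of E. coli DH5α grown at 37 °C, diluted to OD600 0.1 in LB with 2.5 mM CaCl2; compound added from DMSO stock to final 50 or 100 µM. Incubated at 37 °C with absorbance at 595 nm followed over 23 h.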

Structure (SMILES)	Activity
O=C(N/N=C/c1cc(Br)ccc1O)c1ccccc1Cl	inactive
O=C(N/N=C/c1cccc(F)c1O)c1ccc([N+](=O)[O-])cc1	inactive
COc1ccc(/C=N/NC(=O)CCc2ccc(O)cc2)c(O)c1	inactive
COc1ccc(Br)c(C(=O)N/N=C/c2cc([N+](=O)[O-])cc([N+](=O)[O-])c2O)c1	inactive

Test system: Yersinia pseudotuberculosis YPIII
Assay: Inhibition of T3S in Yersinia pseudotuberculosis YPIII expressing yopE-luxAB at 1.56 uM after 3 hrs by luciferase reporter gene assay
Settings: not given
Summary of the method: as §1

Structure (SMILES)	inhibition [%]
O=C(N/N=C/c1cc(Br)ccc1O)c1ccccc1Cl	10
O=C(N/N=C/c1cccc(F)c1O)c1ccc([N+](=O)[O-])cc1	1
COc1ccc(/C=N/NC(=O)CCc2ccc(O)cc2)c(O)c1	-2
COc1ccc(Br)c(C(=O)N/N=C/c2cc([N+](=O)[O-])cc([N+](=O)[O-])c2O)c1	-7

Test system: Yersinia pseudotuberculosis
Assay: Antibacterial activity against Yersinia pseudotuberculosis expressing pIB102 at 50 uM after 23 hrs by broth dilution assay
Type: functional, organism-based
Settings: not given
Summary of the method: (§3)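 Wild-type pIB102 grown overnight in LB at room temperature, diluted to OD600 = 0.1 in LB with 2.5 mM CaCl2. Compound added from DMSO stock to final 50 and 100 µM. Incubated at 37 °C with absorbance at 595 nm read over 23 h.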

Structure (SMILES)	Activity
O=C(N/N=C/c1cc(Br)ccc1O)c1ccccc1Cl	inactive
O=C(N/N=C/c1cccc(F)c1O)c1ccc([N+](=O)[O-])cc1	inactive
COc1ccc(/C=N/NC(=O)CCc2ccc(O)cc2)c(O)c1	inactive
COc1ccc(Br)c(C(=O)N/N=C/c2cc([N+](=O)[O-])cc([N+](=O)[O-])c2O)c1	inactive

Test system: Escherichia coli
Assay: Antibacterial activity against Escherichia coli DH5[alpha] at 100 uM after 23 hrs by broth dilution assay
Type: functional, organism-based
Settings: not given
Summary of the method: as §2

Structure (SMILES)	Activity
O=C(N/N=C/c1cc(Br)ccc1O)c1ccccc1Cl	inactive
O=C(N/N=C/c1cccc(F)c1O)c1ccc([N+](=O)[O-])cc1	inactive
COc1ccc(/C=N/NC(=O)CCc2ccc(O)cc2)c(O)c1	inactive
COc1ccc(Br)c(C(=O)N/N=C/c2cc([N+](=O)[O-])cc([N+](=O)[O-])c2O)c1	inactive

Test system: Yersinia pseudotuberculosis YPIII
Assay: Inhibition of T3S in Yersinia pseudotuberculosis YPIII expressing yopE-luxAB at 100 uM after 3 hrs by luciferase reporter gene assay
Settings: not given
Summary of the method: as §1

Structure (SMILES)	inhibition [%]
O=C(N/N=C/c1cc(Br)ccc1O)c1ccccc1Cl	58
O=C(N/N=C/c1cccc(F)c1O)c1ccc([N+](=O)[O-])cc1	20
COc1ccc(/C=N/NC(=O)CCc2ccc(O)cc2)c(O)c1	45
COc1ccc(Br)c(C(=O)N/N=C/c2cc([N+](=O)[O-])cc([N+](=O)[O-])c2O)c1	30

Test system: Yersinia pseudotuberculosis YPIII
Assay: Inhibition of T3S in Yersinia pseudotuberculosis YPIII expressing yopE-luxAB at 6.25 uM after 3 hrs by luciferase reporter gene assay
Settings: not given
Summary of the method: as §1

Structure (SMILES)	inhibition [%]
O=C(N/N=C/c1cc(Br)ccc1O)c1ccccc1Cl	10
O=C(N/N=C/c1cccc(F)c1O)c1ccc([N+](=O)[O-])cc1	2
COc1ccc(/C=N/NC(=O)CCc2ccc(O)cc2)c(O)c1	4
COc1ccc(Br)c(C(=O)N/N=C/c2cc([N+](=O)[O-])cc([N+](=O)[O-])c2O)c1	13

Test system: Yersinia pseudotuberculosis YPIII
Assay: Inhibition of T3S in Yersinia pseudotuberculosis YPIII expressing yopE-luxAB at 200 uM after 3 hrs by luciferase reporter gene assay
Settings: not given
Summary of the method: as §1

Structure (SMILES)	inhibition [%]
O=C(N/N=C/c1cc(Br)ccc1O)c1ccccc1Cl	61
O=C(N/N=C/c1cccc(F)c1O)c1ccc([N+](=O)[O-])cc1	59
COc1ccc(/C=N/NC(=O)CCc2ccc(O)cc2)c(O)c1	88
COc1ccc(Br)c(C(=O)N/N=C/c2cc([N+](=O)[O-])cc([N+](=O)[O-])c2O)c1	25

Test system: Yersinia pseudotuberculosis YPIII
Assay: Inhibition of T3S in Yersinia pseudotuberculosis YPIII expressing yopE-luxAB at 25 uM after 3 hrs by luciferase reporter gene assay
Settings: not given
Summary of the method: as §1

Structure (SMILES)	inhibition [%]
O=C(N/N=C/c1cc(Br)ccc1O)c1ccccc1Cl	11
O=C(N/N=C/c1cccc(F)c1O)c1ccc([N+](=O)[O-])cc1	19
COc1ccc(/C=N/NC(=O)CCc2ccc(O)cc2)c(O)c1	12
COc1ccc(Br)c(C(=O)N/N=C/c2cc([N+](=O)[O-])cc([N+](=O)[O-])c2O)c1	23

Test system: Chlamydia trachomatis
Assay: Antibacterial activity against Chlamydia trachomatis infected in human HeLa 229 cells after 35 hrs by fluorescence microscopy
Type: functional
Settings: not given
Summary of the method: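 HeLa 229 monolayers infected with C. trachomatis serovar L2, MOI 0.3; compounds diluted in RPMI 1640 with 10% FCS, 2 mM L-glutamine, 8 µg/mL gentamicin (DMSO final 1%) added 1 h post-infection at 50, 25, 12.5, 6.25, 3.13 µM. 35 h at 37 °C, 5% CO2; methanol fixation, immunostaining, fluorescence microscopy at 200×. MIC = lowest concentration with no intracellular inclusions; duplicates, ≥3 occasions.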

Structure (SMILES)	MIC [µM]
O=C(N/N=C/c1cc(Br)ccc1O)c1ccccc1Cl	50 (≈ 17.7 µg/mL)
O=C(N/N=C/c1cccc(F)c1O)c1ccc([N+](=O)[O-])cc1	50 (≈ 15.2 µg/mL)

Test system: not listed separately
Assay: Cytotoxicity against human HeLa 229 cells assessed as cell viability at 25 uM after 28 hrs using resazurin staining by fluorescence microscopy
Type: cell-based
Settings: read-out: Activity
Summary of the method: (§4)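 HeLa 229 viability measured at 50 and 25 µM using resazurin added 4 h before read-out; cell-free wells with medium plus compound exclude chemical reduction of resazurin. Scored relative to DMSO control, plus microscopic scoring; non-toxic defined as at least 70% viability versus control. Triplicates, repeated at least three times.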

Structure (SMILES)	viability at 28 h, 25 µM [%]
O=C(N/N=C/c1cc(Br)ccc1O)c1ccccc1Cl	77
O=C(N/N=C/c1cccc(F)c1O)c1ccc([N+](=O)[O-])cc1	75

Test system: Yersinia pseudotuberculosis
Assay: Antibacterial activity against Yersinia pseudotuberculosis expressing pIB102 at 100 uM after 23 hrs by broth dilution assay
Type: functional, organism-based
Settings: not given
Summary of the method: as §3

Structure (SMILES)	Activity
O=C(N/N=C/c1cc(Br)ccc1O)c1ccccc1Cl	inactive
O=C(N/N=C/c1cccc(F)c1O)c1ccc([N+](=O)[O-])cc1	inactive
COc1ccc(/C=N/NC(=O)CCc2ccc(O)cc2)c(O)c1	inactive
COc1ccc(Br)c(C(=O)N/N=C/c2cc([N+](=O)[O-])cc([N+](=O)[O-])c2O)c1	inactive

Test system: Yersinia pseudotuberculosis YPIII
Assay: Inhibition of T3S in Yersinia pseudotuberculosis YPIII expressing yopE-luxAB at 50 uM after 3 hrs by luciferase reporter gene assay
Settings: not given
Summary of the method: as §1

Structure (SMILES)	inhibition [%]
O=C(N/N=C/c1cc(Br)ccc1O)c1ccccc1Cl	38
O=C(N/N=C/c1cccc(F)c1O)c1ccc([N+](=O)[O-])cc1	28
COc1ccc(/C=N/NC(=O)CCc2ccc(O)cc2)c(O)c1	22
COc1ccc(Br)c(C(=O)N/N=C/c2cc([N+](=O)[O-])cc([N+](=O)[O-])c2O)c1	30

Test system: not listed separately
Assay: Cytotoxicity against human HeLa 229 cells assessed as cell viability at 50 uM after 28 hrs using resazurin staining by fluorescence microscopy
Type: cell-based
Settings: read-out: Activity
Summary of the method: as §4

Structure (SMILES)	viability at 28 h, 50 µM [%]
O=C(N/N=C/c1cc(Br)ccc1O)c1ccccc1Cl	60
O=C(N/N=C/c1cccc(F)c1O)c1ccc([N+](=O)[O-])cc1	72

Test system: Yersinia pseudotuberculosis YPIII
Assay: Inhibition of T3S in Yersinia pseudotuberculosis YPIII expressing yopE-luxAB at 3.13 uM after 3 hrs by luciferase reporter gene assay
Settings: not given
Summary of the method: as §1

Structure (SMILES)	inhibition [%]
O=C(N/N=C/c1cc(Br)ccc1O)c1ccccc1Cl	10
O=C(N/N=C/c1cccc(F)c1O)c1ccc([N+](=O)[O-])cc1	7
COc1ccc(/C=N/NC(=O)CCc2ccc(O)cc2)c(O)c1	-1
COc1ccc(Br)c(C(=O)N/N=C/c2cc([N+](=O)[O-])cc([N+](=O)[O-])c2O)c1	0

Reference: ChEMBL document CHEMBL1156948, “Statistical molecular design of a focused salicylidene acylhydrazide library and multivariate QSAR of inhibition of type III secretion in the Gram-negative bacterium Yersinia” (Bioorg Med Chem, 2010)
